Columns and labels:
Settings in all cases: stereoisomer not certain
OR10J5 (Homo sapiens) = target: T1, OR10J5 (Homo sapiens) (UniProt Q8NHC4)
T1 sequence (whole entry): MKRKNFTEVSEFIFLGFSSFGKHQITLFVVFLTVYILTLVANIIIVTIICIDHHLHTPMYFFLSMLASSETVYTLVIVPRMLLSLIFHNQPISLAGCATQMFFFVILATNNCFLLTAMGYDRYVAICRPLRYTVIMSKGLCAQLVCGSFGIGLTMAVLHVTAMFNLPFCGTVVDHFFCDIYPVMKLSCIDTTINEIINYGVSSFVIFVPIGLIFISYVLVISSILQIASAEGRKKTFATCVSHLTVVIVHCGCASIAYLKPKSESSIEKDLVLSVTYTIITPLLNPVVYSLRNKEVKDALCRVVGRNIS
In short: (§1)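 Each entry records the cell line, G-protein, co-transfected protein and tags used. Methods varied with the source, often transient luciferase assays in mammalian cell lines. A receptor–molecule pair is called responsive (active) if the original authors judged its signal statistically different from baseline and non-responsive (inactive) otherwise.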

OR10G8 (Homo sapiens) = target: T2, OR10G8 (Homo sapiens) (UniProt Q8NGN5)
T2 sequence (whole entry): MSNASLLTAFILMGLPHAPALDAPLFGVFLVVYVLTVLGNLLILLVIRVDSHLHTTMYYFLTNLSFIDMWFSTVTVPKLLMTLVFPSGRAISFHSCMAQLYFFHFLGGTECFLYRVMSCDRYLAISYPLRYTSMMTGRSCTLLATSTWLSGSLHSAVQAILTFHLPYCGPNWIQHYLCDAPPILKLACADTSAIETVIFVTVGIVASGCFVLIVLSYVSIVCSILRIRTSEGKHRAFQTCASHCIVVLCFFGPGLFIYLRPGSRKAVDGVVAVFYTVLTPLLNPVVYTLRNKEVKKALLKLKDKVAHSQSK
In short: as §1

OR10G2 (Homo sapiens) = target: T3, OR10G2 (Homo sapiens) (UniProt Q8NGC3)
T3 sequence (whole entry): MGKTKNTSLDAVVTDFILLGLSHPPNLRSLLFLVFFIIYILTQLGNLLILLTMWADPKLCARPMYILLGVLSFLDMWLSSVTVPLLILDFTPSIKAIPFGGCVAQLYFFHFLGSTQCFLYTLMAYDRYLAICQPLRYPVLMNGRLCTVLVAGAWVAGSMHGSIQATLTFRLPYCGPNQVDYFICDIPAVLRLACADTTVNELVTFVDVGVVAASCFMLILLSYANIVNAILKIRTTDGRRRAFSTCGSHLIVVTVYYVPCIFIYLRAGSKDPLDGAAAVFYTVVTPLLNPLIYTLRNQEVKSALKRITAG
In short: as §1

OR10G3 (Homo sapiens) = target: T4, OR10G3 (Homo sapiens) (UniProt Q8NGC4)
T4 sequence (whole entry): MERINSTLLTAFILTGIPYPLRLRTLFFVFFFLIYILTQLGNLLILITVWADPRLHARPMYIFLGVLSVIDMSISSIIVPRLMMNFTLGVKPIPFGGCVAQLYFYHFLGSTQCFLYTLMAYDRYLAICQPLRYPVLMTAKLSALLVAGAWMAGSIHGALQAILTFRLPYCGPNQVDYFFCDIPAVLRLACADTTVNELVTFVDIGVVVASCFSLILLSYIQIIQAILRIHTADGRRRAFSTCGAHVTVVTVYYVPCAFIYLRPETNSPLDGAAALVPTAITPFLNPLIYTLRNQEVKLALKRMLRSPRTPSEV
In short: as §1

OR10G4 (Homo sapiens) = target: T5, OR10G4 (Homo sapiens) (UniProt Q8NGN3)
T5 sequence (whole entry): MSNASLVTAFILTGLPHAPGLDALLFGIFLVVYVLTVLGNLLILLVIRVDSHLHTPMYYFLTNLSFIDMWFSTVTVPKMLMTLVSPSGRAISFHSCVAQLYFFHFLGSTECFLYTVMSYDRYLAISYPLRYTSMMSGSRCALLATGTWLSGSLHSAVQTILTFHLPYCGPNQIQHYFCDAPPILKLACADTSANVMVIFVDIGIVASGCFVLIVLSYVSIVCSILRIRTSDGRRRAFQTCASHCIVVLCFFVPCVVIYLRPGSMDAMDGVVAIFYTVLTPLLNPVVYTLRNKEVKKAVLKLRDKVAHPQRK
In short: as §1

OR10G6 (Homo sapiens) = target: T6, OR10G6 (Homo sapiens) (UniProt Q8NH81)
T6 sequence (whole entry): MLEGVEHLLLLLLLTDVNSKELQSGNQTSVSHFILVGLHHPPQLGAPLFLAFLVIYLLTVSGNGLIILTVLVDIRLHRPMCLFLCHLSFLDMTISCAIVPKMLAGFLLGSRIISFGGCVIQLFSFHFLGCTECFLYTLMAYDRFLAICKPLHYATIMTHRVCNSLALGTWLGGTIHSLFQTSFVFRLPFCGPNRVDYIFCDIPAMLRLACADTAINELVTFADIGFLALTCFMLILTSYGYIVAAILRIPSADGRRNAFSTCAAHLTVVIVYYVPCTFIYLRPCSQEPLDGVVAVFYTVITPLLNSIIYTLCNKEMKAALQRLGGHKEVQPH
In short: as §1

OR10G7 (Homo sapiens) = target: T7, OR10G7 (Homo sapiens) (UniProt Q8NGN6)
T7 sequence (whole entry): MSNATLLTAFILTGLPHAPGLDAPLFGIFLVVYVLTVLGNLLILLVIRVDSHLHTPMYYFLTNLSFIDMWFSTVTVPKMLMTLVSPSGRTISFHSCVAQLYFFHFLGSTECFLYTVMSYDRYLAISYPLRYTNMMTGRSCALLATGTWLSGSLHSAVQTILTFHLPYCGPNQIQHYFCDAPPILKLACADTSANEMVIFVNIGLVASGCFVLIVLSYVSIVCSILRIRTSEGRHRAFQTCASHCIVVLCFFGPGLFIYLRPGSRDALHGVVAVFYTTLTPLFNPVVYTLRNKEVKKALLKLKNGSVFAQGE
In short: as §1

OR10G9 (Homo sapiens) = target: T8, OR10G9 (Homo sapiens) (UniProt Q8NGN4)
T8 sequence (whole entry): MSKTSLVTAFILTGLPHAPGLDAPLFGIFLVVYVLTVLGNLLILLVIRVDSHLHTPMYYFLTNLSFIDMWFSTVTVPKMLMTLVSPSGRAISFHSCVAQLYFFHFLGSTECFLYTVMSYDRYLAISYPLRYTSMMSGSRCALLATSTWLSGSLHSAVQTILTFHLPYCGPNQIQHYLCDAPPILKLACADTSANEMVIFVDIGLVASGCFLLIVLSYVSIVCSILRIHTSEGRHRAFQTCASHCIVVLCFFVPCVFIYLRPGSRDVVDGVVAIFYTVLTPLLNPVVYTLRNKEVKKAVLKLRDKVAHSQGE
In short: as §1

OR10H1 (Homo sapiens) = target: T9, OR10H1 (Homo sapiens) (UniProt Q9Y4A9)
T9 sequence (whole entry): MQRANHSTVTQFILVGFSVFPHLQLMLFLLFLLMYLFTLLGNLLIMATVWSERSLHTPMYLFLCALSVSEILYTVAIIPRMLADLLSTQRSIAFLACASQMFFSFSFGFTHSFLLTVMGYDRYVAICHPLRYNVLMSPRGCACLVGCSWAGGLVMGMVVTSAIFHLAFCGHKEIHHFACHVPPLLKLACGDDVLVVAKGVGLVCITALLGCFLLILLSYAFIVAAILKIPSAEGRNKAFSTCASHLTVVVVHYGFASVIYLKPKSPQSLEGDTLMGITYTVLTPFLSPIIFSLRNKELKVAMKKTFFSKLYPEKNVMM
In short: as §1

OR10H2 (Homo sapiens) = target: T10, OR10H2 (Homo sapiens) (UniProt O60403)
T10 sequence (whole entry): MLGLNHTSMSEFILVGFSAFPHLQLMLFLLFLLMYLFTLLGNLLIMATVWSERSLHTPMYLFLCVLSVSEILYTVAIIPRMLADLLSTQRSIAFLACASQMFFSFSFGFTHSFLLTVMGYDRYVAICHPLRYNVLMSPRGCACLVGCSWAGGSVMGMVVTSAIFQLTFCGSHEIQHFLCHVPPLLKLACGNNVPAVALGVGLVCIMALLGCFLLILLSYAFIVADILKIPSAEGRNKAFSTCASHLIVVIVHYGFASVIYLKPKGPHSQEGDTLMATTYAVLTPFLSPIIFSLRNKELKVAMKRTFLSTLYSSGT
In short: as §1

OR10H3 (Homo sapiens) = target: T11, OR10H3 (Homo sapiens) (UniProt O60404)
T11 sequence (whole entry): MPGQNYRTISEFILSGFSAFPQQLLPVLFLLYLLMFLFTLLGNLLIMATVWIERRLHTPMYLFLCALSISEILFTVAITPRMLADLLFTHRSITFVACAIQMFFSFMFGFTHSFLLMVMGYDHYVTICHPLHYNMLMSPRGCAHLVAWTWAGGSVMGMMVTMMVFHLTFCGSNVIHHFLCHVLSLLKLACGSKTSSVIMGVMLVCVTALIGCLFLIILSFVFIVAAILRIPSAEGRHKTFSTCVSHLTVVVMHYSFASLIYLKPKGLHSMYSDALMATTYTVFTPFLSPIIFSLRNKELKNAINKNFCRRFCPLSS
In short: as §1

OR10H4 (Homo sapiens) = target: T12, OR10H4 (Homo sapiens) (UniProt Q8NGA5)
T12 sequence (whole entry): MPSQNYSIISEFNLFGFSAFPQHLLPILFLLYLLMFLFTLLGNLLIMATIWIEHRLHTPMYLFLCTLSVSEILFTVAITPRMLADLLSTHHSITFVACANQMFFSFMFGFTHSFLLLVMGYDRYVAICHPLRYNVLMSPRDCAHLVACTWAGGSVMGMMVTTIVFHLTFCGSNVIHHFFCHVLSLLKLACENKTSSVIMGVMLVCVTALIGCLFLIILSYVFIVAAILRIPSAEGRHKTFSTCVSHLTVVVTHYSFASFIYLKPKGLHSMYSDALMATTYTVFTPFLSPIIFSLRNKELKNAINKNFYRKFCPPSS
In short: as §1

OR10H5 (Homo sapiens) = target: T13, OR10H5 (Homo sapiens) (UniProt Q8NGA6)
T13 sequence (whole entry): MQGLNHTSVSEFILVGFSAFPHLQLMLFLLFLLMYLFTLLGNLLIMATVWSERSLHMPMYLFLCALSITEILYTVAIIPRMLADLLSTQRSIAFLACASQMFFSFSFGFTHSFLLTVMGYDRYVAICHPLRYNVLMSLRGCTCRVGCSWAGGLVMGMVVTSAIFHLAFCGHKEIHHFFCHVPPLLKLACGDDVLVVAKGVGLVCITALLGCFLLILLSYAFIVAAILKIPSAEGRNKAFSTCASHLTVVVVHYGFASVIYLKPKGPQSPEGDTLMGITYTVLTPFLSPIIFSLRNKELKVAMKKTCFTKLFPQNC
In short: as §1

OR10J1 (Homo sapiens) = target: T14, OR10J1 (Homo sapiens) (UniProt P30954)
T14 sequence (whole entry): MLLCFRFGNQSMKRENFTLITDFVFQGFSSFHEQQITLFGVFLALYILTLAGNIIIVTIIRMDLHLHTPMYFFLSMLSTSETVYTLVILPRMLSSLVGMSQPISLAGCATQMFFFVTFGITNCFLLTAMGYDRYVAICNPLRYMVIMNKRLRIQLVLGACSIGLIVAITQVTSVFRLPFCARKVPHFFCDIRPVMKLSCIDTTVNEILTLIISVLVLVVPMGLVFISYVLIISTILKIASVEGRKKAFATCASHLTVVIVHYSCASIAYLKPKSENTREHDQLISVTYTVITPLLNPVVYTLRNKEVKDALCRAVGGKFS
In short: as §1

OR10J3 (Homo sapiens) = target: T15, OR10J3 (Homo sapiens) (UniProt Q5JRS4)
T15 sequence (whole entry): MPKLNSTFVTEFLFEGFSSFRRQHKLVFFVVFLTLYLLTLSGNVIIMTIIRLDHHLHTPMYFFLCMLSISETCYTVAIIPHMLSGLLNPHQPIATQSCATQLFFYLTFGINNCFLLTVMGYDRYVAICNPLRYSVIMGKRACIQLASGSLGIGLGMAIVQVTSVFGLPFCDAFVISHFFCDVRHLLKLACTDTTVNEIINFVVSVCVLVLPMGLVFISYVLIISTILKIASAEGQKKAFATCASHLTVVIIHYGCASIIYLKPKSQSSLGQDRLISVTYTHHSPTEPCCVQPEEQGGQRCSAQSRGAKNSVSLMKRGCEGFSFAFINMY
In short: as §1

OR10K1 (Homo sapiens) = target: T16, OR10K1 (Homo sapiens) (UniProt Q8NGX5)
T16 sequence (whole entry): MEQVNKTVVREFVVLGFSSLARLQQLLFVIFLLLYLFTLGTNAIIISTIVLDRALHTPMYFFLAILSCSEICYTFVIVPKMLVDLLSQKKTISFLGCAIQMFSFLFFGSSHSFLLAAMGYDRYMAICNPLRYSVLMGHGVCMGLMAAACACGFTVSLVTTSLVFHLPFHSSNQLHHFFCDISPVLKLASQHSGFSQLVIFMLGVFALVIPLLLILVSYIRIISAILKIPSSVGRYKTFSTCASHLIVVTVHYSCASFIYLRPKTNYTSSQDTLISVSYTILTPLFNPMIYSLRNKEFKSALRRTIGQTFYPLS
In short: as §1

OR10P1 (Homo sapiens) = target: T17, OR10P1 (Homo sapiens) (UniProt Q8NGE3)
T17 sequence (whole entry): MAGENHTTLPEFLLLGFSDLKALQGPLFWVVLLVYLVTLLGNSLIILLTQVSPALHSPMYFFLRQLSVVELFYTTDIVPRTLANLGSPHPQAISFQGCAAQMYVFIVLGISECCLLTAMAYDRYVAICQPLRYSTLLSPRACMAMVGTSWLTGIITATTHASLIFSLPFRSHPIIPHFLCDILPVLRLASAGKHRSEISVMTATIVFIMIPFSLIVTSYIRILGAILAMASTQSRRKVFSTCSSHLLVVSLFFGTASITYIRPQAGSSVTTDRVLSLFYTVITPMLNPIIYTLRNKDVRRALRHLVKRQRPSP
In short: as §1

OR10Q1 (Homo sapiens) = target: T18, OR10Q1 (Homo sapiens) (UniProt Q8NGQ4)
T18 sequence (whole entry): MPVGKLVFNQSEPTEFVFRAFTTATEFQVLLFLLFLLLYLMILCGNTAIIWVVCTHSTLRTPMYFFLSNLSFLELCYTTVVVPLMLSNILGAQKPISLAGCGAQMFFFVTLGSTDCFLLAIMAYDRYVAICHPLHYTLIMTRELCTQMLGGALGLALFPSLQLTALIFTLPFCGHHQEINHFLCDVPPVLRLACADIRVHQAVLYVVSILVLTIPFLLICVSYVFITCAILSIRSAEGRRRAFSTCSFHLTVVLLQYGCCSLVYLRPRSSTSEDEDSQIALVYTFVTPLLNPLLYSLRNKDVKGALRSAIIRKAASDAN
In short: as §1

Measured: odorant receptor agonist call

CCCCCCCCCC(=O)[O-].[H+]
inactive: OR10J5 (Homo sapiens)

CC12CCC(CC1=O)C2(C)C (stereo not drawn)
inactive: OR10J5 (Homo sapiens)

CCCCCCCCC(=O)O
inactive: OR10G8 (Homo sapiens) | OR10J5 (Homo sapiens)

CC1=C(O)C(=O)OC1C (stereo not drawn)
inactive: all assays above

CCCCCC=O
inactive: OR10J5 (Homo sapiens)

— the M2OR odorant receptor database
